The record followed here is the array DNA melting data of Ke et al. (doi:10.1101/2024.01.08.574731).

The nature of data set [1]: melting temperature; fluorescence melt of hairpins on a sequencing array, two-state fit, raised by 9.35 °C to match UV melts. The conditions noted are these: sodium 0.088 M. The method, boiled down:
(§1)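 Two-state fits, bootstrapped, provided melting temperature and folding enthalpy from Cy3 fluorescence normalised to pre-quench Cy3 and to control constructs. Library hairpins with annealed Cy3 and quencher oligos were imaged on a sequenced MiSeq flow cell in 50 mM Na-HEPES pH 8.0, 25 mM NaCl, at 2.5 °C intervals up to 60 °C. Four replicates were combined with inverse-variance weighting. A 9.35 °C upward shift was applied to fitted temperatures to match UV melts.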

Data set [2] is described as follows: folding enthalpy; higher = less favourable; fluorescence melt of hairpins on a sequencing array, two-state fit. The conditions noted are these: sodium 0.088 M. Summed up:
as §1

As for GTGGACGAAAGTCTTCAC ((((((....)))..))), in data set [1], the Tm came out at 32.4 °C. Further, the folding enthalpy in data set [2] is -12.8 kcal/mol.
For GTGGACGGAAACGTCTAC ((.((((....)))).)), the Tm in data set [1] came out at 52.2 °C. In addition, in data set [2], the folding enthalpy was -24.9 kcal/mol.
The like results for GTGGACGGAAACGTCTGC (..((((....))))..) were, in that order, 49.2 °C and -15.8 kcal/mol.
As to GTGGACTCGAAAGAGCAC (((..(((....)))))), the Tm in data set [1] was 39.7 °C. For the same sequence, the folding enthalpy in data set [2] is -21.4 kcal/mol.
The like results for GTGGAGCGAAAGCTTCAC (((.(((....))).))) were, in that order, 58.1 °C and -35.6 kcal/mol.
For GTGGAGGGAAACCTCTAC ((.((((....)))).)), in that order: 46.7 °C and -25.7 kcal/mol.
The like results for GTGGAGGGAAACTTCCAC (((((.(....).))))) were, in that order, 47.3 °C and -30.4 kcal/mol.
As for GTGGAGTCGAAAGACCAC (((..(((....)))))), in data set [1], the Tm came to 44.9 °C. The folding enthalpy in data set [2] is -20.6 kcal/mol.
Regarding GTGGATCCGAAAGGACAC (((..(((....)))))), in data set [1], the Tm was found to be 39.4 °C. Moreover, in data set [2], the folding enthalpy is -23.3 kcal/mol.
Regarding GTGGATCGAAAGATGCAC (((.(((....))).))), the Tm in data set [1] is 55.9 °C. Further, the folding enthalpy in data set [2] is -45.9 kcal/mol.
As for GTGGATCGAAAGATTCAC (((.(((....))).))), the Tm in data set [1] was 53.8 °C. For the same sequence, the folding enthalpy in data set [2] was -38.2 kcal/mol.
The like results for GTGGATGAAAATCCAC ((((((....)))))) were, in that order, 59.9 °C and -33.9 kcal/mol.
Consider GTGGATGGAAACGTCTAC ((.((.(....).)).)), for which the Tm in data set [1] was found to be 32.5 °C. For the same sequence, the folding enthalpy in data set [2] was -19.8 kcal/mol.
On to GTGGCAGGAAACTGCCGC (.(((((....))))).), for which the Tm in data set [1] is 61.1 °C. Also, in data set [2], the folding enthalpy was -18.3 kcal/mol.
Turning to GTGGCAGGAAACTGCTAC ((.((((....)))).)), in data set [1], the Tm is 53.1 °C. The folding enthalpy in data set [2] was -26.4 kcal/mol.
Turning to GTGGCCGAAAGGCACCAC ((((((....)))..))), the Tm in data set [1] stood at 43.6 °C. The folding enthalpy in data set [2] is -12.3 kcal/mol.
In the case of GTGGCCGAAAGGCCGCAC ((((((....)))..))), in data set [1], the Tm was 62.9 °C. Besides, the folding enthalpy in data set [2] is -9.1 kcal/mol.
As for GTGGCCGAAAGGCTCCAC ((((((....)))..))), in data set [1], the Tm turned out to be 39 °C. Further, the folding enthalpy in data set [2] is -11.4 kcal/mol.
As to GTGGCCGAAAGGCTGCAC ((((((....)))..))), the Tm in data set [1] worked out at 46.7 °C. The folding enthalpy in data set [2] was -12.4 kcal/mol.
Turning to GTGGCCGGAAACGGCTGC (..((((....))))..), the Tm in data set [1] was found to be 51.9 °C. Further, the folding enthalpy in data set [2] is -13 kcal/mol.
With GTGGCGCGAAAGCGCAC (((.(((....)))))), the Tm in data set [1] was 57.6 °C. Moreover, the folding enthalpy in data set [2] is -8.04 kcal/mol.
Consider GTGGCTACGAAAGTACAC (((..(((....)))))), for which, in data set [1], the Tm is 32.9 °C. Moreover, the folding enthalpy in data set [2] was -11.3 kcal/mol.
On to GTGGCTGGAAACAGCCGC (.(((((....))))).), for which the Tm in data set [1] came to 63 °C. For the same sequence, the folding enthalpy in data set [2] is -17.4 kcal/mol.
The like results for GTGGCTGGAAACAGCTGC (..((((....))))..) were, in that order, 47.4 °C and -15.6 kcal/mol.
Turning to GTGGGACCGAAAGGTCAC (((..(((....)))))), the Tm in data set [1] worked out at 64.2 °C. Besides, the folding enthalpy in data set [2] was -19.5 kcal/mol.
For the sequence GTGGGACGAAAGTCCAC (((.(((....)))))), the Tm in data set [1] is 55.9 °C. Besides, the folding enthalpy in data set [2] was -13.2 kcal/mol.
In the case of GTGGGACGAAAGTCGCAC (((.(((....))).))), the Tm in data set [1] was 66.3 °C. In data set [2], the folding enthalpy was -38.6 kcal/mol.
The like results for GTGGGAGGAAACTCCCAC (((((((....))))))) were, in that order, 67.2 °C and -32.1 kcal/mol.
For GTGGGAGGAAACTCTCGC (.(.(((....))).).), in data set [1], the Tm amounted to 37.2 °C. For the same sequence, in data set [2], the folding enthalpy is -30.2 kcal/mol.
For GTGGGCGAAAGCCAACAC ((((((....)))..))), in that order: 53.5 °C and -15 kcal/mol.
Take GTGGGCGAAAGCCACCAC ((((((....)))..))): the Tm in data set [1] worked out at 47.2 °C. In data set [2], the folding enthalpy is -12.7 kcal/mol.
With GTGGGCGAAAGCCAGCAC ((((((....)))..))), the Tm in data set [1] came out at 46.5 °C. Besides, the folding enthalpy in data set [2] was -12.8 kcal/mol.
For GTGGGCGAAAGCCCCAC ((((((....))).))), the Tm in data set [1] was determined as 60.2 °C. Also, the folding enthalpy in data set [2] was -11.3 kcal/mol.
As to GTGGGCGAAAGCCGTCAC ((((((....)))..))), in data set [1], the Tm turned out to be 36.9 °C. In data set [2], the folding enthalpy was -13.2 kcal/mol.
For GTGGGCGGAAACACCCAC (((((.(....).))))), in data set [1], the Tm is 53.1 °C. Besides, the folding enthalpy in data set [2] was -43.3 kcal/mol.
In the case of GTGGGCGGAAACGTCCAC ((((.((....)).)))), the Tm in data set [1] worked out at 64.7 °C. Besides, in data set [2], the folding enthalpy was -41.7 kcal/mol.
